Hits are enriched below; roughly 2.5% of the tested compounds scored in any of these assays.
SENP7 inh = SENP7 protease inhibition; inhibition, % at 5 µM; recombinant SENP7, Z-RLRGG-aminoluciferin luminescence, 40 min; AID 434973; Q9BQF6; hit rate 1.5% among 330,000;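 active means inhibition above about 50% at the single test dose, limit read from the data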;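 further: plate controls were DMSO with enzyme for no effect and no enzyme buffer wells for full effect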
SENP8 block-1 = SENP8 (human) protease inhibition; Q96LD8; recombinant SENP8, Nedd8 substrate fluorescence; inhibition, % at 20 µM; hit rate 0.64% among 360,000; AID 602440; in the data active means inhibition mostly above about 40%, no sharp cut-off; inactive means mostly below about 27%
Target sequence (Q96LD8 whole entry, looked up): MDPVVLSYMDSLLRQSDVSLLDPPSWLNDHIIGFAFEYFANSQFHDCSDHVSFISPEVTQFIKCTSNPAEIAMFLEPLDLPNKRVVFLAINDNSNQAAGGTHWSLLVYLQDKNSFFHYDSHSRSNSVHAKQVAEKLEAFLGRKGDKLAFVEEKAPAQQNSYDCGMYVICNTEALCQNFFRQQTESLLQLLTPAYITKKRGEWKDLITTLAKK
SENP6 inh = inhibitors of human SENP6 protease. Q9GZR1. Recombinant SENP6 catalytic domain, aminoluciferin luminescence. inhibition, % at 10 µM. hit rate 1.8% among 330,000. AID 2599;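 active means inhibition above about 50% at the single tested dose, limit read from the data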;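 further: plate controls were DMSO wells with enzyme for no effect and DMSO wells lacking enzyme for full effect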
SENP1 FRET inh = inhibitors of human SENP1 SUMO protease catalytic domain; inhibition, % at 10 µM; recombinant SENP1 catalytic domain, CyPet-SUMO1-YPet FRET cleavage; hit rate 0.21% among 360,000; AID 624204; Q9P0U3;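 active means inhibition at least 30% at 10 µM, raw YFP signal under a set limit, fluorescence ratio 0.5 to 1.5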;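 further: 0% = enzyme with DMSO and 100% = no enzyme wells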
Target sequence (Q9P0U3 419-644 limits assumed): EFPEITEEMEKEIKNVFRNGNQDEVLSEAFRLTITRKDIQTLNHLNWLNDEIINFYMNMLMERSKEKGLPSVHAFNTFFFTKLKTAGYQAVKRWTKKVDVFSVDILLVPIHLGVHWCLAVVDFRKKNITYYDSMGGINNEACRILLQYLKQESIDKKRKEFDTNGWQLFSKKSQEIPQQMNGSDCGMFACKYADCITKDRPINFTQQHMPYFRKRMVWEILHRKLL
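Compound: 10 µM single point, 0.5% DMSO; Test system: hSENP1 catalytic domain, recombinant; Timing: 50 min reaction at room temperature; Technique: FRET, CFP and YFP emission; Control set: no-enzyme wells low, DMSO-plus-enzyme wells high control.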
SENP8 block-2 = blocks the human protease SENP8 | Q96LD8 | purified SENP8, Z-RLRGG-aminoluciferin cleavage, luminescence | inhibition, % at 10 µM | hit rate 1.2% among 330,000 | AID 2540; in the data active means inhibition above about 50%
SENP8 conf = human SENP8 inhibition, confirmed | shares compounds with SENP7 inh | Recombinant SENP8, Z-RLRGG-aminoluciferin luminescence, 60 min | inhibition, % at 12.5 µM | hit rate 40% among 6,200 | AID 488912;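 active means mean inhibition across replicates above about 50%, limit read from the data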
SENP6 confirm = human SENP6 inhibition, confirmed. inhibition, % at 12.5 µM. shares compounds with SENP7 inh. AID 488915. hit rate 58% among 6,200. recombinant SENP6, Z-RLRGG-aminoluciferin luminescence
SENP7 conf = confirmation of human SENP7 protease inhibitors | inhibition, % at 12.5 µM | shares compounds with SENP7 inh | hit rate 69% among 6,200 | recombinant SENP7, Z-RLRGG-aminoluciferin luminescence, 40 min
Casp3 SENP sel = selectivity test for SENP inhibitors: human caspase-3 inhibition; shares compounds with SENP7 inh; purified caspase-3, Z-DEVD-aminoluciferin luminescence, 60 min; inhibition, % at 12.5 µM; hit rate 60% among 6,200; AID 488918;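 active means mean inhibition above about 50%, limit read from the data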;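 further: plate controls were enzyme with DMSO for no effect and wells without caspase-3 for full effect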
Target sequence (P42574 28-227 limits assumed): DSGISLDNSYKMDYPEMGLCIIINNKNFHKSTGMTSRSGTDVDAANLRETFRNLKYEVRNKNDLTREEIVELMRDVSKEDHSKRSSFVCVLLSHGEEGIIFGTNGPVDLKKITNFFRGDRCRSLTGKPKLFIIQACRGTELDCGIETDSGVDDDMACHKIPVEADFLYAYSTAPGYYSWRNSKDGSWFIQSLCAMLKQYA
SENP luc ctr = interferes with luciferase luminescence in SENP counter-screen; Pre-incubated SENP8/Z-RLRGG-aminoluciferin, luciferase luminescence interference; hit rate 39% among 6,200; shares compounds with SENP7 inh; inhibition, % at 12.5 µM; AID 488919;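 active means mean inhibition above about 50% when retested at one dose, limit read from the data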;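 further: plate controls were DMSO wells with completed reaction for no effect and substrate without enzyme for full effect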
* hit, by the source's call; i = inactive; · = no result given.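 How the source made its calls, unless noted: active means mean inhibition above about 50% in the one-dose retest (limit read from the data); inactive means the rest.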

SMILES	SENP7 inh	SENP8 block-1	SENP6 inh	SENP1 FRET inh	SENP8 block-2	SENP8 conf	SENP6 confirm	SENP7 conf	Casp3 SENP sel	SENP luc ctr
COC(=O)CSc1nnc(-c2sc3ccccc3c2Cl)o1	56.5*	-305.9	70.2*	-5.2	28.4	-5.0	-2.6	4.6	8.6	2.4
Cc1cc(C(=O)Nc2ccccc2)oc1C	49.0	24.7	64.2*	0.6	42.0	57.7*	54.6*	86.7*	82.8*	60.9*
CCCCc1ccc(-c2nc(-c3ccncc3)no2)cc1	89.7*	0.4	20.6	1.6	83.0*	10.9	10.6	8.8	-5.3	1.5
COc1nc(-c2ccc(Cl)cc2)ccc1-c1noc(-c2ccco2)n1	-2.1	-118.3	-8.0	-32.6	-6.3	·	·	·	·	·
COc1ccc2c(c1)CCc1c-2n[nH]c1C(=O)NCCC(C)C	59.7*	9.3	48.2	0.2	56.2*	23.3	54.4*	85.3*	52.4*	10.2
CCCCOC(=O)CCN1C(=O)/C(=C2\SC(=S)N(CCC(=O)OCCCC)C2=O)SC1=S	-9.8	11.3	8.0	0.5	-10.0	·	·	·	·	·
COC(C(=O)Nc1c(F)cccc1F)c1ccccc1 (stereo not given)	5.9	11.5	2.8	1.2	0.1	·	·	·	·	·
CC(C)(C)c1ccc(C(=O)NCCOc2ccccc2F)cc1	71.6*	14.5	73.8*	0.5	59.4*	4.8	69.1*	89.5*	52.4*	46.8
CC1CCc2nc(NC(=O)c3ccco3)sc2C1 (stereo not given)	80.3*	1.6	86.6*	-2.2	79.3*	88.3*	88.4*	98.4*	89.2*	45.7
Cc1oc(C(=O)O)cc1COc1cccc2ccccc12	-4.2	5.6	-0.5	0.0	-5.8	·	·	·	·	·
O=C(CNC(=O)c1ccccc1Cl)N/N=C/c1ccc([N+](=O)[O-])s1	12.6	28.5	69.7*	-3.1	9.1	18.3	37.2	1.4	1.6	-2.0
COc1ccc(/C=C/c2cc(C(=O)O)c3ccccc3n2)cc1	54.6*	-437.7	-3.5	-38.7	68.7*	-23.8	-2.9	2.4	-3.2	7.0
COc1ccc(OC(C)C(=O)N2CCCc3ccccc32)cc1 (stereo not given)	-8.9	-2.1	-35.7	-1.5	-8.1	·	·	·	·	·
Cc1nnc(NC(=O)c2ccc3ccccc3c2)s1	57.9*	-19.7	12.5	-0.5	-0.7	-4.8	-1.8	-1.1	12.5	-1.8
CCOc1ccc2nc(-c3ccccc3)[nH]c2c1	88.7*	-276.8	87.8*	1.1	69.5*	84.7*	82.4*	94.2*	85.4*	83.6*
COc1ccc(-c2nc3ccccc3c(=O)o2)cc1OC	-16.8	-105.5	-14.1	-0.6	-10.5	·	·	·	·	·
COc1ccc(OC)c(NC(=O)c2cnn(-c3ccccc3)c2C)c1	5.5	5.5	-3.1	2.1	1.6	·	·	·	·	·
Brc1ccc(-c2nc(-c3ccncc3)no2)o1	4.3	20.9	32.2	0.7	-16.7	·	·	·	·	·
O=C(c1ccco1)N1CCN(C(=O)c2ccc(CS(=O)c3ccc(Cl)cc3)o2)CC1 (stereo not given)	-3.4	-7.2	5.0	0.8	-5.2	·	·	·	·	·
CCc1noc(C)c1C(=O)Nc1nc2c(F)cc(F)cc2s1	73.1*	-26.3	89.7*	-6.9	82.9*	51.8*	85.5*	97.9*	86.9*	50.6*
Cn1cc(Cl)c(C(=O)NC(=S)Nc2sc3c(c2C#N)CCCCC3)n1	1.2	13.0	10.1	0.8	-1.9	·	·	·	·	·
Cc1noc(C)c1COc1ccc(C(=O)Nc2ccccc2)cc1	-8.5	10.9	-25.9	-0.7	-7.4	·	·	·	·	·
COc1cc(SC)ccc1C(=O)Nc1ccc2ncccc2c1	88.4*	-23.4	93.8*	1.1	88.4*	3.3	77.1*	95.3*	67.7*	38.0
COC(=O)c1sc(NC(=O)c2ccncc2)nc1C	93.6*	8.9	89.8*	2.2	86.3*	80.3*	91.0*	100.5*	97.4*	48.6
N#C/C(=C\c1cccs1)c1nc2ccccc2[nH]1	·	-50.3	·	-39.2	·	·	·	·	·	·
SMILES	SENP7 inh	SENP8 block-1	SENP6 inh	SENP1 FRET inh	SENP8 block-2	SENP8 conf	SENP6 confirm	SENP7 conf	Casp3 SENP sel	SENP luc ctr
O=C(CCCN1C(=O)/C(=C/c2ccccc2Cl)SC1=S)Nc1cccnc1	51.1*	17.9	36.2	3.4	46.6	-0.4	47.8	13.6	23.9	6.5
O=Cc1ccc(N2Cc3ccccc3C2)cc1	42.5	-45.4	68.0*	0.6	53.9*	26.2	54.8*	81.4*	65.5*	12.4
Cc1n[nH]c(=O)nc1N/N=C/c1ccc(O)c([N+](=O)[O-])c1	64.8*	55.3*	65.0*	2.1	36.3	50.2*	38.6	81.9*	77.4*	8.0
Clc1cccc(-c2ccc(-c3nc4ccccn4c3NCc3ccccc3)cc2)c1	53.4*	i	-0.4	-30.6	64.8*	36.4	48.8	71.1*	43.0	8.1
O=C(CS(=O)(=O)c1ccccc1)c1ccc2c(c1)OCCO2	50.7*	3.5	56.7*	0.0	33.7	62.6*	60.3*	86.2*	81.5*	65.1*
Oc1c(C=NCc2ccccc2)sc2ccccc12	-5.3	-28.9	6.5	-159.7	-5.9	·	·	·	·	·
Cc1ccc(-c2ccc(/C=N/NC(=S)Nc3ccccc3)o2)cc1[N+](=O)[O-]	4.1	22.7	19.8	1.4	0.2	·	·	·	·	·
C(=NN1CCCCCC1)c1ccccc1	·	11.2	·	1.5	·	·	·	·	·	·
O=C(NNC(=O)c1cnccn1)c1cccc([N+](=O)[O-])c1	10.1	20.4	3.3	6.5	-6.6	·	·	·	·	·
Cc1oc(C(C)(C)C)cc1C(=O)Nc1cccc(C(=O)O)c1	-0.8	5.7	2.6	1.8	-5.2	·	·	·	·	·
c1ccc(-c2nnc(-c3ccccn3)nn2)nc1	10.7	33.1	13.9	1.9	79.4*	-4.2	54.5*	85.1*	85.7*	65.6*
COc1cccc(/C=N/NC(=O)c2ccoc2C)c1	87.5*	12.4	91.0*	4.2	82.4*	88.7*	86.9*	98.5*	95.2*	85.6*
CC1=C(C(=O)OC(C)C)C(c2cccs2)NC(=S)N1 (stereo not given)	-1.7	15.8	-14.2	1.3	-4.4	·	·	·	·	·
CC(=NNC(=O)c1ccncc1)c1ccccc1Cl	·	3.7	·	2.3	·	·	·	·	·	·
O=C(O)c1ccc(COc2c(F)c(F)cc(F)c2F)cc1	48.4	9.3	80.1*	1.3	40.7	66.3*	66.7*	89.6*	90.2*	78.6*
Cc1cccc(C)c1NC(=O)C(C1CC1)n1c(-c2ccc(=O)[nH]c2)nc2ccccc21 (stereo not given)	·	-10.7	·	0.5	·	·	·	·	·	·
O=C(NN/C(=N/S(=O)(=O)c1ccc(Cl)cc1)c1ccccc1)c1cccc(Cl)c1	84.7*	19.6	86.3*	2.4	71.0*	50.7*	64.0*	87.1*	63.0*	38.5
Cc1sc2c(c1C)C(=O)/C(=C\Nc1ccncc1)S(=O)(=O)N2C	4.6	-2.7	-11.2	1.6	4.6	·	·	·	·	·

Assay outcomes: PubChem, Sanford-Burnham Center for Chemical Genomics
